Experimental data as given in ChEMBL document CHEMBL4406834, “Phenylthiazoles with nitrogenous side chain: An approach to overcome molecular obesity” (Eur J Med Chem, 2019).
≈ marks a conversion by molar mass, not a printed value. Calls of active or inactive are those of the source. No cut-off for these calls is given here.

How the values were obtained:
[1] = Aqueous solubility of the compound in phosphate buffered saline assessed as concentration that produces no precipitate measured as OD at 540 nm; assay type: physicochemical
[2] = test system: Escherichia coli; experiment: Antibacterial activity against Escherichia coli ATCC 25922; assay type: functional
[3] = test system: Staphylococcus aureus; experiment: Antibacterial activity against methicilline-sensitive Staphylococcus aureus NRS-107 after 18 to 20 hrs by CLSI-based broth microdilution assay; assay type: functional
Procedure, shortened: (§1)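 Broth microdilution per CLSI. Strains grown aerobically overnight on tryptone soy agar at 37 °C, adjusted to 0.5 McFarland, then diluted in cation-adjusted Mueller-Hinton broth to about 5 × 10^5 CFU/mL. Compounds (10 mg/mL DMSO stocks) serially diluted. Incubated aerobically at 37 °C for 18-20 h. MIC is the lowest concentration with no visible growth.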

[4] = test system: Acinetobacter baumannii; experiment: Antibacterial activity against Acinetobacter baumannii ATCC 19606; assay type: functional; conditions: ATCC 19606 = CIP 70.34 = JCM 6841
[5] = test system: Staphylococcus aureus; experiment: Bactericidal activity against methicilline-sensitive Staphylococcus aureus ATCC 6538 incubated for 18 to 20 hrs followed by replating on tryptic soy agar plate and further incubated for 18 to 24 hrs by CLSI-based broth microdilution assay; assay type: functional
Procedure, shortened: (§2)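 MBC: after the broth microdilution MIC (CAMHB, ~5 × 10^5 CFU/mL, 37 °C, 18-20 h), 4 µL from wells without growth plated onto tryptic soy agar. Plates incubated 37 °C for 18-20 h. MBC is the lowest concentration giving 99.9% reduction in growth.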

[6] = test system: Staphylococcus aureus; experiment: Antibacterial activity against methicilline-resistant Staphylococcus aureus NRS385 USA500 after 18 to 20 hrs by CLSI-based broth microdilution assay; assay type: functional; procedure, shortened: as §1
[7] = test system: Staphylococcus aureus; experiment: Bactericidal activity against vancomycin-resistant Staphylococcus aureus 12 incubated for 18 to 20 hrs followed by replating on tryptic soy agar plate and further incubated for 18 to 24 hrs by CLSI-based broth microdilution assay; assay type: functional; procedure, shortened: as §2
[8] = test system: Staphylococcus aureus; experiment: Bactericidal activity against methicilline-resistant Staphylococcus aureus NRS-119 incubated for 18 to 20 hrs followed by replating on tryptic soy agar plate and further incubated for 18 to 24 hrs by CLSI-based broth microdilution assay; assay type: functional; procedure, shortened: as §2
[9] = test system: Staphylococcus aureus; experiment: Antibacterial activity against Staphylococcus aureus ATCC BAA42 after 18 to 20 hrs by CLSI-based broth microdilution assay; assay type: functional; procedure, shortened: as §1
[10] = test system: Escherichia coli; experiment: Antibacterial activity against TolC-deficient Escherichia coli JW55031; assay type: functional
[11] = test system: Pseudomonas aeruginosa; experiment: Antibacterial activity against Pseudomonas aeruginosa ATCC 27853; assay type: functional
[12] = test system: Staphylococcus aureus; experiment: Antibacterial activity against methicilline-resistant Staphylococcus aureus NRS-119 after 18 to 20 hrs by CLSI-based broth microdilution assay; assay type: functional; procedure, shortened: as §1
[13] = test system: Staphylococcus epidermidis; experiment: Antibacterial activity against methicillin-resistant Staphylococcus epidermidis NRS101 after 18 to 20 hrs by CLSI-based broth microdilution assay; assay type: functional; procedure, shortened: as §1
[14] = test system: Klebsiella pneumoniae; experiment: Bactericidal activity against Klebsiella pneumoniae BAA-1706; assay type: functional
[15] = test system: Staphylococcus epidermidis; experiment: Bactericidal activity against methicillin-resistant Staphylococcus epidermidis NRS101 incubated for 18 to 20 hrs followed by replating on tryptic soy agar plate and further incubated for 18 to 24 hrs by CLSI-based broth microdilution assay; assay type: functional
[16] = test system: Escherichia coli; experiment: Bactericidal activity against Escherichia coli ATCC 25922; assay type: functional
[17] = test system: Staphylococcus aureus; experiment: Bactericidal activity against vancomycin-resistant Staphylococcus aureus 10 incubated for 18 to 20 hrs followed by replating on tryptic soy agar plate and further incubated for 18 to 24 hrs by CLSI-based broth microdilution assay; assay type: functional; procedure, shortened: as §2
[18] = Safety index, ratio of non-toxic concentration for human Caco2 cells to MIC for methicillin-resistant Staphylococcus aureus NRS384 USA300; assay type: toxicity
Procedure, shortened: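 Caco-2 cells exposed to compound in triplicate at 32, 64 and 128 µg/mL for 2 h, then MTS reagent for 4 h, absorbance at OD490. Viability expressed as percent of DMSO control. Highest non-toxic concentration divided by the broth microdilution MIC against MRSA USA300.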

[19] = test system: Staphylococcus aureus; experiment: Antibacterial activity against methicilline-sensitive Staphylococcus aureus ATCC 6538 after 18 to 20 hrs by CLSI-based broth microdilution assay; assay type: functional; procedure, shortened: as §1
[20] = test system: Staphylococcus aureus; experiment: Bactericidal activity against methicilline-resistant Staphylococcus aureus NRS384 USA300 incubated for 18 to 20 hrs followed by replating on tryptic soy agar plate and further incubated for 18 to 24 hrs by CLSI-based broth microdilution assay; assay type: functional; procedure, shortened: as §2
[21] = test system: Pseudomonas aeruginosa; experiment: Antibacterial activity against Pseudomonas aeruginosa ATCC 15442; assay type: functional
[22] = test system: Staphylococcus aureus; experiment: Antibiofilm activity against methicillin resistant Staphylococcus aureus NRS384 USA300 assessed as disruption of preformed biofilm at 4 x MIC incubated for 24 hrs by crystal violet staining based spectrophotometric analysis relative to control; assay type: functional
Procedure, shortened: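 MRSA USA300 overnight culture diluted 1:100 in tryptic soy broth + 1% glucose. Biofilm formed for 24 h at 37 °C. Planktonic cells removed, then compounds added at 256 to 2 µg/mL in TSB for 24 h at 37 °C. Wells washed with PBS, stained with 0.1% crystal violet for 30 min, destained with ethanol, read at OD595. Percent eradication relative to DMSO; unpaired t test.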

[23] = test system: Klebsiella pneumoniae; experiment: Antibacterial activity against Klebsiella pneumoniae BAA-1706; assay type: functional
[24] = test system: Streptococcus pneumoniae; experiment: Antibacterial activity against cephalosporin-resistant Streptococcus pneumoniae ATCC 51916 after 18 to 20 hrs by CLSI-based broth microdilution assay; assay type: functional; procedure, shortened: as §1
[25] = test system: Staphylococcus aureus; experiment: Antibacterial activity against vancomycin-resistant Staphylococcus aureus 10 after 18 to 20 hrs by CLSI-based broth microdilution assay; assay type: functional; procedure, shortened: as §1
[26] = test system: Pseudomonas aeruginosa; experiment: Bactericidal activity against Pseudomonas aeruginosa ATCC 27853; assay type: functional
[27] = test system: Listeria monocytogenes; experiment: Antibacterial activity against Listeria monocytogenes ATCC 19111 after 18 to 20 hrs by CLSI-based broth microdilution assay; assay type: functional
[28] = test system: Staphylococcus aureus; experiment: Bactericidal activity against methicilline-resistant Staphylococcus aureus NRS386 USA700 incubated for 18 to 20 hrs followed by replating on tryptic soy agar plate and further incubated for 18 to 24 hrs by CLSI-based broth microdilution assay; assay type: functional; procedure, shortened: as §2
[29] = test system: Escherichia coli; experiment: Bactericidal activity against TolC-deficient Escherichia coli JW55031; assay type: functional
[30] = test system: Enterococcus faecalis; experiment: Bactericidal activity against vancomycin-resistant Enterococcus faecalis ATCC 51299 incubated for 18 to 20 hrs followed by replating on tryptic soy agar plate and further incubated for 18 to 24 hrs by CLSI-based broth microdilution assay; assay type: functional; procedure, shortened: as §2
[31] = test system: Escherichia coli; experiment: Bactericidal activity against Escherichia coli BW25113; assay type: functional
[32] = test system: Streptococcus pneumoniae; experiment: Bactericidal activity against methicillin-resistant Streptococcus pneumoniae ATCC 700677 incubated for 18 to 20 hrs followed by replating on tryptic soy agar plate and further incubated for 18 to 24 hrs by CLSI-based broth microdilution assay; assay type: functional; procedure, shortened: as §2
[33] = test system: Streptococcus pneumoniae; experiment: Antibacterial activity against methicillin-resistant Streptococcus pneumoniae ATCC 700677 after 18 to 20 hrs by CLSI-based broth microdilution assay; assay type: functional; procedure, shortened: as §1
[34] = test system: Staphylococcus aureus; experiment: Bactericidal activity against Staphylococcus aureus ATCC BAA42 incubated for 18 to 20 hrs followed by replating on tryptic soy agar plate and further incubated for 18 to 24 hrs by CLSI-based broth microdilution assay; assay type: functional; procedure, shortened: as §2
[35] = test system: Staphylococcus aureus; experiment: Bactericidal activity against methicillin-resistant Staphylococcus aureus USA400 assessed as reduction in bacterial burden at 5 times MIC after 4 hrs by time kill assay; assay type: functional, organism-based

| SMILES | solubility kinetic [1] [µM] | MIC [2] [µg/mL] | MIC [3] [µg/mL] | MIC [4] [µg/mL] | MBC [5] [µg/mL] | MIC [6] [µg/mL] | MBC [7] [µg/mL] | MBC [8] [µg/mL] | MIC [9] [µg/mL] | MIC [10] [µg/mL] | MIC [11] [µg/mL] | MIC [12] [µg/mL] | MIC [13] [µg/mL] | MBC [14] [µg/mL] | MBC [15] [µg/mL] | MBC [16] [µg/mL] | MBC [17] [µg/mL] | selectivity ratio [18] | MIC [19] [µg/mL] | MBC [20] [µg/mL] | also measured |
| --- | --- | --- | --- | --- | --- | --- | --- | --- | --- | --- | --- | --- | --- | --- | --- | --- | --- | --- | --- | --- | --- |
| C/C(=N\NC(=N)N)c1sc(-c2ccc(N3CCCCC3)cc2)nc1C | 480 (≈ 171 µg/mL) | 64 (≈ 180 µM) | 4 (≈ 11.2 µM) | 32 (≈ 89.8 µM) | 8 (≈ 22.4 µM) | 8 (≈ 22.4 µM) | 16 (≈ 44.9 µM) | 16 (≈ 44.9 µM) | 4 (≈ 11.2 µM) | 32 (≈ 89.8 µM) | > 64 | 4 (≈ 11.2 µM) | 8 (≈ 22.4 µM) | 64 (≈ 180 µM) | 8 (≈ 22.4 µM) | 64 (≈ 180 µM) | 16 (≈ 44.9 µM) | 16 | 4 (≈ 11.2 µM) | 16 (≈ 44.9 µM) | MIC [21]: > 64 µg/mL; inhibition (INH) [22]: 72%; MIC [23]: 64 µg/mL (≈ 180 µM); MIC [24]: 8 µg/mL (≈ 22.4 µM); MIC [25]: 4 µg/mL (≈ 11.2 µM); MBC [26]: > 64 µg/mL; MIC [27]: 8 µg/mL (≈ 22.4 µM); MBC [28]: 16 µg/mL (≈ 44.9 µM); MBC [29]: 32 µg/mL (≈ 89.8 µM); MBC [30]: 64 µg/mL (≈ 180 µM); MBC [31]: 64 µg/mL (≈ 180 µM); MBC [32]: 16 µg/mL (≈ 44.9 µM); MIC [33]: 8 µg/mL (≈ 22.4 µM); MBC [34]: 16 µg/mL (≈ 44.9 µM); inhibition [35]: Active |
| C/C(=N\NC(=N)N)c1sc(-c2ccc(N3CCCC(C)C3)cc2)nc1C (stereo not given) | 435 (≈ 161 µg/mL) | 16 (≈ 43.2 µM) | 8 (≈ 21.6 µM) | 32 (≈ 86.4 µM) | 16 (≈ 43.2 µM) | 8 (≈ 21.6 µM) | 8 (≈ 21.6 µM) | 16 (≈ 43.2 µM) | 8 (≈ 21.6 µM) | 8 (≈ 21.6 µM) | > 64 | 8 (≈ 21.6 µM) | 4 (≈ 10.8 µM) | 32 (≈ 86.4 µM) | 8 (≈ 21.6 µM) | 32 (≈ 86.4 µM) | 16 (≈ 43.2 µM) | 8 | 8 (≈ 21.6 µM) | 16 (≈ 43.2 µM) | MIC [21]: > 64 µg/mL; inhibition (INH) [22]: 50%; MIC [23]: 16 µg/mL (≈ 43.2 µM); MIC [24]: 8 µg/mL (≈ 21.6 µM); MIC [25]: 8 µg/mL (≈ 21.6 µM); MBC [26]: > 64 µg/mL; MIC [27]: 2 µg/mL (≈ 5.4 µM); MBC [28]: 8 µg/mL (≈ 21.6 µM); MBC [29]: 16 µg/mL (≈ 43.2 µM); MBC [30]: 32 µg/mL (≈ 86.4 µM); MBC [31]: 32 µg/mL (≈ 86.4 µM); MBC [32]: 32 µg/mL (≈ 86.4 µM); MIC [33]: 8 µg/mL (≈ 21.6 µM); MBC [34]: 16 µg/mL (≈ 43.2 µM); inhibition [35]: Active |
